Our source for the Drug uptake, MIC and Activity values is ChEMBL document CHEMBL4017525, “Lactam-Stapled Cell-Penetrating Peptides: Cell Uptake and Membrane Binding Properties” (J Med Chem, 2017).

A word on the MIC: it is the smallest concentration in the dilution series that meets the test's criterion for growth inhibition.

The nature of data set [1]: Drug uptake in human HeLa cells at 2 uM after 4 hrs using fluorescein labeled compound by flow cytometric analysis. It is filed as ADME, cell-based. The method in brief:
(§1)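 Adherent cells were exposed to fluorescein-labeled peptide at 2 μM for 4 h in serum-free medium. Trypan blue (0.4% end concentration) was added before flow cytometry to quench surface-bound fluorescence. Intracellular signal was normalized to carboxyfluorescein-labeled R9, as the mean ± SD of two independent experiments.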
(Flow cytometry measures light scatter and fluorescence of single cells or particles in a stream.)

Data set [2] in a line: Drug uptake in HEK293 cells at 2 uM after 4 hrs using fluorescein labeled compound by flow cytometric analysis. The data set is classed as ADME, cell-based. Particulars: human, hek293, 4 h. In short, it runs like this:
as §1

The subject of another data set is Enterococcus faecalis. As to the kind of experiment: Antibacterial activity against Enterococcus faecalis ATCC 29212 after 22 hrs by resazurin based broth dilution assay. The conditions noted are these: ATCC 29212, 22 h. The data set is classed as functional. In short, it runs like this: (§2)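 Standard broth dilution assay determining MIC against two Gram-negative and two Gram-positive strains. Values are the mean of two independent experiments.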
(In general: Alamar Blue is a resazurin reagent that responds to reducing activity.)

For the next data set, the system named is HEK293. As to the kind of experiment: Cytotoxicity against HEK293 cells at 2 uM after 4 hrs using fluorescein labeled compound by flow cytometric analysis. The data set is classed as cell-based. The conditions noted are these: human, hek293, 4 h.
A further data set has as its system Escherichia coli. The data set can be described thus: Antibacterial activity against Escherichia coli ATCC 25922 after 22 hrs by resazurin based broth dilution assay. The data set is classed as functional. The conditions noted are these: ATCC 25922, 22 h. In short, it runs like this: as §2
The next data set relates to Staphylococcus aureus. As to the kind of experiment: Antibacterial activity against Staphylococcus aureus ATCC 25923 after 22 hrs by resazurin based broth dilution assay. It is filed as functional. The conditions noted are these: ATCC 25923, 22 h. The method in brief: as §2
Data set [3] concerns Lipid bilayer. The data set can be described thus: Binding affinity to POPC/POPG lipid vesicles assessed as induction of membrane leakage at peptide to lipid ratio of 1:25 after 30 mins by spectroflurimetric analysis. In short, it runs like this:
(§3)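 Large unilamellar vesicles (100 nm extrusion) of POPC or POPC/POPG (3/1, mol/mol) were loaded with ANTS dye and DPX quencher, and leakage was read by fluorescence dequenching. Lipid was 50 μM and peptide 2 μM (1:25), incubated 30 min at 30 °C. For lines 6 and 8, a −120 mV potential (negative inside) was set with valinomycin and outside K+ replaced by Na+.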

In data set [4] the test system is Lipid bilayer. As to the kind of experiment: Binding affinity to POPC/POPG lipid vesicles assessed as induction of membrane leakage at peptide to lipid ratio of 1:25 at transmembrane potential of -120 mV after 30 mins by spectroflurimetric analysis. The method in brief:
as §3

For a further data set, the system named is HeLa. The data set can be described thus: Cytotoxicity against human HeLa cells at 2 uM after 4 hrs using fluorescein labeled compound by flow cytometric analysis. The data set is classed as cell-based.
A further data set has as its system Pseudomonas aeruginosa. As to the kind of experiment: Antibacterial activity against Pseudomonas aeruginosa ATCC 27853 after 22 hrs by resazurin based broth dilution assay. It is filed as functional. Particulars: ATCC 27853, 22 h. The method in brief: as §2
Data set [5] concerns Lipid bilayer. The data set can be described thus: Binding affinity to POPC lipid vesicles assessed as induction of membrane leakage at peptide to lipid ratio of 1:25 at transmembrane potential of -120 mV after 30 mins by spectroflurimetric analysis. In short, it runs like this:
as §3

In data set [6] the test system is Lipid bilayer. The data set can be described thus: Binding affinity to POPC lipid vesicles assessed as induction of membrane leakage at peptide to lipid ratio of 1:25 after 30 mins by spectroflurimetric analysis. The method in brief: as §3

Activity calls are given as the source filed them. A value given as a limit tells only on which side of the number the result lay.

Regarding `N=C(N)NCCC[C@H](NC(=O)[C@H](CCCNC(=N)N)NC(=O)[C@H](CCCNC(=N)N)NC(=O)[C@H](CCCNC(=N)N)NC(=O)[C@H](CCCNC(=N)N)NC(=O)[C@H](CCCNC(=N)N)NC(=O)[C@H](CCCNC(=N)N)NC(=O)[C@H](CCCNC(=N)N)NC(=O)[C@@H](N)CCCNC(=N)N)C(=O)O`, the Drug uptake entry in data set [1] and in [2] was “Active” throughout.

Regarding H-AAVLLPVLLAAP-NH2, the minimum inhibitory concentration (MIC) against Enterococcus faecalis, against Escherichia coli, against Staphylococcus aureus and against Pseudomonas aeruginosa was above 256 µg/mL in each case. The Activity result in the data set with HEK293 and with HeLa was “Non-Toxic” each time. Moreover, the outcome in the data set on Lipid bilayer [3] and in the data set with Lipid bilayer [4] was inactive. In addition, the Drug uptake entry in data set [1] and in data set [2] was “Active” throughout.

H-KLALKALKALKAALKLA-NH2: the MIC in the data set with Enterococcus faecalis is 256 µg/mL; with Escherichia coli it was 16 µg/mL; against Staphylococcus aureus, 16 µg/mL; against Pseudomonas aeruginosa, 256 µg/mL. Further, the Activity entry in the data set with HEK293 and in the data set on HeLa was “Non-Toxic” each time. For the same compound, the result with Lipid bilayer [3] and with Lipid bilayer [4] was Active. In addition, the Drug uptake entry in [1] and in [2] was “Active” each time.

Regarding H-PLILLRLLRGQF-NH2, the MIC is 64 µg/mL in the data set with Enterococcus faecalis, 256 µg/mL against Escherichia coli, 16 µg/mL against Staphylococcus aureus and above 256 µg/mL in the data set with Pseudomonas aeruginosa. The Activity entry with HEK293 and in the data set with HeLa was “Non-Toxic” throughout. Moreover, the outcome in the data set with Lipid bilayer [3] and in the data set on Lipid bilayer [4] was Active. Besides, the Drug uptake result in [1] and in data set [2] was “Active” each time.

Turning to H-QQRKRKIWSILAPLGTTLVKLVAGIG-NH2, the MIC against Enterococcus faecalis amounted to 32 µg/mL; against Escherichia coli it was 32 µg/mL; in the data set on Staphylococcus aureus it was 32 µg/mL; in the data set on Pseudomonas aeruginosa, 64 µg/mL. Further, the Activity entry in the data set on HEK293 was “Non-Toxic”; in the data set with Lipid bilayer [5], 100%; in the data set on HeLa, “Non-Toxic”; with Lipid bilayer [6] it was 100%. In addition, the Drug uptake result in data set [1] and in data set [2] was “Active” throughout.
